Screening results as filed in PubChem.
Hits are enriched below; roughly 1.1% of the tested compounds scored in any of these assays.
LYPLA2 counter – LYPLA2 inhibitors, primary screen, counter-screen for PME1 inhibitor project, biochemical, fluorescence polarization, FP-Rh probe ABPP; hit rate 0.38% among 320,000; inhibition, % at 5.9 µM; recombinant LYPLA2;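 active = inhibition above the screen-wide mean plus 3 SD, limit set per campaign, cut at about 26% in these data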
Target sequence (O95372 whole entry, looked up): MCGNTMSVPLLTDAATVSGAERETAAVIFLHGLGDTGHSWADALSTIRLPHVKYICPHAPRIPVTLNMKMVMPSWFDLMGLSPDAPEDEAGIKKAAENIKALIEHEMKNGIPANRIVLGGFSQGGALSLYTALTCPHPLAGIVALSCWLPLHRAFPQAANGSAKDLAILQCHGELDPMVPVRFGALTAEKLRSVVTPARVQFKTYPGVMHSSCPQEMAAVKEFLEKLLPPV
LYPLA1 counter – LYPLA1 inhibitors, primary screen, counter-screen for PME1 inhibitor project, biochemical, fluorescence polarization, FP-Rh probe ABPP. Acyl-protein thioesterase 1 (Homo sapiens), O75608. recombinant LYPLA1. inhibition, % at 5.9 µM. hit rate 0.16% among 320,000;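 active = inhibition above the mean of all tested compounds plus 3 SD, set per campaign, cut at about 14% in these data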;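 note: inhibitors block serine hydrolase probe labeling of LYPLA1 so polarization falls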
Target sequence (O75608 whole entry, looked up): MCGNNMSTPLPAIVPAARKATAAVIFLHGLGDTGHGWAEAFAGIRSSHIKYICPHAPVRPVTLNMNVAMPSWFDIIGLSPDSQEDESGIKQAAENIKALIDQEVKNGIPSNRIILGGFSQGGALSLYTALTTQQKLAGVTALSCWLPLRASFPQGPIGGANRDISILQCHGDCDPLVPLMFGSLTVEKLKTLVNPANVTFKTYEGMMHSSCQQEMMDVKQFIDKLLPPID
PREPL inh – PREPL enzyme inhibitors, primary screen, biochemical, fluorescence polarization; recombinant PREPL, fluorescence polarization activity-based probe; inhibition, % at 5.96 µM; Prolyl endopeptidase-like (Homo sapiens), Q4J6C6; hit rate 0.68% among 320,000
proCasp7 act – procaspase-7 activators, primary screen, counter-screen for procaspase-3 activator project, biochemical, absorbance, HTS, human | Caspase-7 (Homo sapiens), P55210 | recombinant procaspase-7, Ac-DEVD-pNA absorbance 405 nm; D23A/D198A/D206A triple mutant, cannot self-cleave; scale: DMSO 0, 5 µM enzyme 100 | activation, % at 8.5 µM | hit rate 0.093% among 330,000 | AID 463210, 2010;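 active = percent activation above the screen-wide mean plus 3 SD, cut at about 25% in these data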
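buffer or medium = Zinc-free HEPES/NaCl buffer, pH 7.4 | material = Procaspase-7 triple mutant (PC-7 D3A) | input = 2 µM procaspase-7 mutant as dispensed | signal = Epi-absorbance of released pNA at 405 nm, two timepoints | timing = 1 h preincubation, 2 h reaction | replicates = singlicate compound testing | evaluation = % activation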
proCasp3 act – activators of human procaspase-3 D3A mutant, primary screen, biochemical, absorbance, PC-3 D3A mutant, single concentration | recombinant procaspase-3 D3A, Ac-DEVD-pNA absorbance 405 nm | hit rate 0.11% among 330,000 | activation, % at 8.5 µM;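 active = activation above the mean of all tested compounds plus 3 SD, cut at about 21% in these data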
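Assay system: Procaspase-3 D3A mutant, all three cleavage aspartates alanine. Buffer or medium: Zinc-free HEPES saline buffer with Triton X-100. Times: 1 h compound preincubation, 2 h substrate hydrolysis at 25 °C. Measured by: 405 nm absorbance of p-nitroaniline, reads at 0 and 120 min. Read-out basis: percent activation relative to control range. Replicates: singlicate.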
PREPL inh cf – human PREPL enzyme inhibitors, confirmation, biochemical, fluorescence polarization | shares compounds with PREPL inh | recombinant PREPL, fluorescence polarization activity probe | inhibition, % at 5.96 µM | hit rate 67% among 2,000
A number is an active result; - = inactive; . = no result shown. Cut-off read from the data, not from the text of the source, unless noted: active = inhibition above about 43%; inactive = the rest.

SMILES | LYPLA2 counter | LYPLA1 counter | PREPL inh | proCasp7 act | proCasp3 act | PREPL inh cf
Fc1ccc(CNc2ccc(N3CCN(Cc4ccccc4)CC3)cc2)cc1 | - | - | 46 | - | - | -
CCCC[n+]1ccn(-c2nc3ccccc3nc2[N-]S(=O)(=O)c2cccs2)c1 | - | - | - | - | - | .
CN(C)CCCNS(=O)(=O)c1ccc(N2CCN(Cc3ccc4c(c3)OCO4)CC2)c([N+](=O)[O-])c1 | - | - | - | - | - | .
CN(C(=O)COC(=O)/C=C/c1ccc(Cl)c(Cl)c1)c1c(N)n(Cc2ccccc2)c(=O)[nH]c1=O | - | - | - | - | - | .
COc1ccc(C2=CCN3CCCCC3C2)c(-c2ccc(OC)c(OC)c2)c1 (stereo not drawn) | . | . | 47 | - | - | -
O=S(=O)(c1ccc(-c2csc(=Nc3ccccc3)n2CCCN2CCOCC2)cc1)N1CCOCC1 | - | - | 44.1 | - | - | 52.4
CN1CCN(c2nc3c(c(=O)n(C)c(=O)n3C)n2CCSc2nc3ccccc3s2)CC1 | - | - | 45 | - | - | -
CN(CC(=O)Nc1cc(S(=O)(=O)N2CCCC2)ccc1Cl)Cc1cccs1 | - | - | - | - | - | .
O=C(c1ccc(-c2cc(O)c3ncccc3c2)cc1)N1CCNCC1 | . | . | 55 | - | - | 49
CC(=O)Nc1ccc(N2CCN(c3ccc(F)cc3)CC2)cc1 | - | - | - | - | - | .
OC(COCc1ccccc1)CN1CCN(c2ccccc2)CC1 (stereo not drawn) | - | - | - | - | - | .
Cn1cccc1Cc1nnc(SCC(=O)N2CCN(c3ccccc3)CC2)n1-c1ccc(F)cc1 | - | - | 49.4 | - | - | -
COCc1cc(CN2CCCC2)c(O)c2ncccc12 | - | - | - | - | - | .
CCCC(C)c1nnc(NC(=O)C2CC(=O)N(CCc3ccc(F)cc3)C2)s1 (stereo not drawn) | - | - | - | - | - | .
Cc1ccc(NC(=O)COc2cccc(/C=C3\SC(=S)N(CCC(=O)O)C3=O)c2)cc1Cl | - | - | 52 | - | - | -
O=[N+]([O-])c1cccc(COc2ncnc3cc([N+](=O)[O-])ccc23)c1 | - | - | 47.1 | - | - | -
CC(C)c1ccccc1NC(=O)CNCCOc1ccccc1F | - | - | - | - | - | .
Cc1ccc(CN2CCN(/N=C/C(Br)=C\c3ccccc3)CC2)cc1 | - | - | - | - | - | .
CCCOc1ccccc1-n1sc2c(c1=S)-c1cc(OC)cc3c1N(C(=O)C3=O)C2(C)C | - | - | 52 | - | - | 57
CCc1ccc(OCC(=O)Nc2ccncc2)cc1 | - | - | - | - | - | .
CCOC(=O)C1C(=O)NC(N2CCc3ccccc32)=NC1c1ccccc1 (stereo not drawn) | - | - | 44 | - | - | -
O=C(CS(=O)(=O)Cc1ccccc1)N1CCN(c2cccc(C(F)(F)F)c2)CC1 | - | - | - | - | - | .
O=C(C1CCN(c2ncnc3c2nc2n3CCCCC2)CC1)N1CCN(c2ccccc2F)CC1 | - | - | 44 | - | - | -
COc1cc(/C=C2\CCC(C3CCCC3)C2=O)ccc1OC(C)C (stereo not drawn) | - | - | - | - | - | .
C#CCOCCOCCOCCNc1nc(N2CCN(C(=O)[C@H](Cc3cc4ccccc4[nH]3)n3cc(C(N)CC(C)C)nn3)CC2)nc(N2CCN(C(=O)[C@H](CCC(=O)O)n3cc(C(N)[C@H](C)CC)nn3)CC2)n1 (stereo partly drawn) | - | - | - | - | - | .
Cc1cc(C)c(NC(=O)COC(=O)c2cccc3c2C(=O)c2ccccc2C3=O)c(C)c1 | - | - | - | - | - | .
COc1ccc(N2CCc3c(C)nc4c(OC)cc(OC)cc4c32)cc1 | - | - | 51.5 | - | - | 49.2
